Laboratory results reported in ChEMBL document CHEMBL4665798, “Novel Human Urate Transporter 1 Inhibitors as Hypouricemic Drug Candidates with Favorable Druggability” (J Med Chem, 2020).

What was measured:
Mus musculus [1] = experiment: Potency index, ratio of lesinurad to test compound for hypouricemic activity in Kunming mouse model of xanthine/potassium oxonate-induced acute hyperuricemia assessed as decrease in serum uric acid level at 2 mg/kg administered 3 hrs prior to xanthine/potassium oxonate and measured after 6 hrs; assay type: functional
Mus musculus [2] = experiment: Hypouricemic activity in Kunming mouse model of xanthine/potassium oxonate-induced acute hyperuricemia assessed as decrease in serum uric acid level at 2 mg/kg administered 3 hrs prior to xanthine/potassium oxonate and measured after 6 hrs relative to control; assay type: functional; set-up: scale not given: the % may be the effect or the level left; details: time 9 hrs
Outline: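 Male Kunming mice, hyperuricemia induced by intragastric xanthine plus subcutaneous potassium oxonate (0.2 mL each). […] Groups: normal vehicle, untreated model, active control, test. Serum uric acid measured. Decrease ratio = (model SUA − compound SUA)/(model SUA − vehicle SUA).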

[3] = Sub-acute toxicity in Kunming mouse assessed as edema in proximal tubule at 50 mg/kg, po administered as single dose every other day for 14 days by H and E staining based assay; assay type: organism-based; details: in vivo, 336 h, time 14 day
Outline: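 Kunming mice, n = 4 per sex, fasted 12 h. Dosed orally on D0, D2, D4, D6, D8, D10 and D12; controls received an equal volume of vehicle. Weighed before each dose. Killed at D14; heart, liver, spleen, lung and kidney taken for haematoxylin and eosin staining.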

[4] = biological target: T1, Solute carrier family 2, facilitated glucose transporter member 9 (Homo sapiens, UniProt Q9NRM0); experiment: Inhibition of GLUT9 (unknown origin)
T1 sequence (Q9NRM0 whole entry): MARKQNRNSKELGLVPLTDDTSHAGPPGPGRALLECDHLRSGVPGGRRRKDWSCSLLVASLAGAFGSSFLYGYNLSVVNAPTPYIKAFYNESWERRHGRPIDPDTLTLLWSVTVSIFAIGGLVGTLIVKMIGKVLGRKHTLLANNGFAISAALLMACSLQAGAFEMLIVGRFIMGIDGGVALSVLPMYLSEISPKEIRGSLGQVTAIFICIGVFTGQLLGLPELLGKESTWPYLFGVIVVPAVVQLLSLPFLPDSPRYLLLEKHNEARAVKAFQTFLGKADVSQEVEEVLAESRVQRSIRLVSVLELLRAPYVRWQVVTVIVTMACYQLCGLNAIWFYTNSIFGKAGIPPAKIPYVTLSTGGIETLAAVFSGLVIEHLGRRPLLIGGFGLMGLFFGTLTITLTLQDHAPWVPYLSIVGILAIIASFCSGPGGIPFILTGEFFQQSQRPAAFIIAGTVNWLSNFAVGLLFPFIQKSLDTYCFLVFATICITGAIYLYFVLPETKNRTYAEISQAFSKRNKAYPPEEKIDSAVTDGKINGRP

[5] = biological target: T2, Solute carrier family 22 member 12 (Homo sapiens, UniProt Q96S37); experiment: Inhibition of human URAT1 expressed in HEK293T cells assessed as reduction in [14C]uric acid uptake preincubated for 15 mins followed by [14C]uric acid addition by liquid scintillation counting method; assay type: cell-based
T2 sequence (Q96S37 whole entry): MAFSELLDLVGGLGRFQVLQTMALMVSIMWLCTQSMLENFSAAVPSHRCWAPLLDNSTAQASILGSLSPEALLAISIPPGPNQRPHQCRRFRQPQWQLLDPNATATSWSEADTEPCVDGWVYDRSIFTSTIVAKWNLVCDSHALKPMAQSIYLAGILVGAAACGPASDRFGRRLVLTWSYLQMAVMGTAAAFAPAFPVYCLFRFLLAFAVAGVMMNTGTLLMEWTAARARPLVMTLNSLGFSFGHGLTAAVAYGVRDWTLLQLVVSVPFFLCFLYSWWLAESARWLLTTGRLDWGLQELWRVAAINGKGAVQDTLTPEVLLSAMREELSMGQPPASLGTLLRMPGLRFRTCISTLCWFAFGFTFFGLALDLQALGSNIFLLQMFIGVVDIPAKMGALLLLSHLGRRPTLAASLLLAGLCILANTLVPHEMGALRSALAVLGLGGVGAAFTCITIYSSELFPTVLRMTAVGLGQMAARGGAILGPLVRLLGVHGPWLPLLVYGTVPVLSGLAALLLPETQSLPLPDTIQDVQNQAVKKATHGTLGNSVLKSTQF

Row | Structure (SMILES) | Ratio (Mus musculus [1]) | Activity (Mus musculus [2]) | Activity [3] | IC50 [4] | IC50 [5]
1 | CC(Sc1nc2ncccc2n1-c1ccc(C#N)c2ccccc12)C(=O)O (configuration not stated) | 2.8 | 95.01% | – | – | –
2 | O=C(O)C1(Sc2nc3ncccc3n2-c2ccc(C3CC3)c3ccccc23)CCC1 | – | 62.18% | Toxic | – | –
3 | O=C(CSc1nnc(Br)n1-c1ccc(C2CC2)c2ccccc12)NS(=O)(=O)c1ccc(F)cc1F | – | 93.78% | – | 32.2 µM | 7.29 µM
